Assay results reported in ChEMBL document CHEMBL3243954 (J Med Chem, 1979).

Experiments:
[1] = (§1) Drug metabolism in mouse liver microsomes assessed as rate of esterase-mediated compound hydrolysis by pH stat based titrimetric analysis; assay type: ADME; conditions: microsomes
Mus musculus [2] = assay: Antimetrazol activity in iv dosed mouse assessed as inhibition of metrazol-induced tonic-extensor seizures administered 30 mins prior to metrazol challenge; assay type: functional
Outline: (§2)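 Mice dosed iv with the ester in aqueous solution containing under 10% chremofor. Metrazol 125 mg/kg sc was given 30 or 60 min after the ester. ED50 is the dose preventing tonic-extensor seizures in 50% of mice, derived by probit analysis.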

Mus musculus [3] = assay: Antimetrazol activity in iv dosed mouse assessed as inhibition of metrazol-induced tonic-extensor seizures administered 60 mins prior to metrazol challenge; assay type: functional; outline: as §2
Mus musculus [4] = assay: Muscle relaxant activity in iv dosed mouse after 30 mins by rotarod test; assay type: ADME, organism-based; conditions: in vivo, 0.5 h
Mus musculus [5] = assay: Muscle relaxant activity in iv dosed mouse after 60 mins by rotarod test; assay type: ADME, organism-based; conditions: in vivo, 1 h
Mus musculus [6] = species on record: Mus musculus; assay: Ratio of ED50 for muscle relaxant activity in mouse to ED50 for antimetrazol activity in mouse measured after 30 mins
[7] = Drug metabolism in mouse liver microsomes assessed as rate of esterase-mediated compound hydrolysis measured per mg of protein by pH stat based titrimetric analysis; assay type: ADME
Mus musculus [8] = species on record: Mus musculus; assay: Ratio of ED50 for muscle relaxant activity in mouse to ED50 for antimetrazol activity in mouse measured after 60 mins
esterase = assay: as §1; assay type: ADME; conditions: liver microsomes
Brain [9] = assay: Drug uptake albino mouse brain at 10 mg equivalent of oxazepam/kg, iv after 2 mins measured per gm of tissue by thin-layer chromatography; assay type: ADME, organism-based; conditions: in vivo
Brain [10] = assay: Drug uptake albino mouse brain at 10 mg equivalent of oxazepam/kg, iv after 5 mins measured per gm of tissue by thin-layer chromatography; assay type: ADME, organism-based; conditions: in vivo
Brain [11] = assay: Drug uptake albino mouse brain at 10 mg equivalent of oxazepam/kg, iv after 10 mins measured per gm of tissue by thin-layer chromatography; assay type: ADME, organism-based; conditions: in vivo
Brain [12] = assay: Drug uptake albino mouse brain at 10 mg equivalent of oxazepam/kg, iv after 20 mins measured per gm of tissue by thin-layer chromatography; assay type: ADME, organism-based; conditions: in vivo
Brain [13] = assay: Drug uptake albino mouse brain at 10 mg equivalent of oxazepam/kg, iv after 30 mins measured per gm of tissue by thin-layer chromatography; assay type: ADME, organism-based; conditions: in vivo, 0.5 h
Brain [14] = assay: Drug uptake albino mouse brain at 10 mg equivalent of oxazepam/kg, iv after 40 mins measured per gm of tissue by thin-layer chromatography; assay type: ADME, organism-based; conditions: in vivo
Brain [15] = assay: Drug uptake albino mouse brain at 10 mg equivalent of oxazepam/kg, iv after 60 mins measured per gm of tissue by thin-layer chromatography; assay type: ADME, organism-based; conditions: in vivo, 1 h
Brain [16] = assay: Drug uptake albino mouse brain at 10 mg equivalent of oxazepam/kg, iv after 90 mins measured per gm of tissue by thin-layer chromatography; assay type: ADME, organism-based; conditions: in vivo, 1.5 h
Brain [17] = assay: Drug uptake albino mouse brain at 10 mg equivalent of oxazepam/kg, iv after 120 mins measured per gm of tissue by thin-layer chromatography; assay type: ADME, organism-based; conditions: in vivo, 2 h
Brain [18] = assay: Drug uptake albino mouse brain at 10 mg equivalent of oxazepam/kg, iv after 240 mins measured per gm of tissue by thin-layer chromatography; assay type: ADME, organism-based; conditions: in vivo, 4 h
[19] = Retardation factor, Rm of the compound by thin-layer chromatography; assay type: physicochemical
Brain [20] = assay: Drug uptake albino mouse brain at 5 mg equivalent of oxazepam/kg, iv after 3 mins measured per gm of tissue by thin-layer chromatography; assay type: ADME, organism-based; conditions: in vivo, 0.05 h
Brain [21] = assay: Drug uptake albino mouse brain at 5 mg equivalent of oxazepam/kg, iv after 5 mins measured per gm of tissue by thin-layer chromatography; assay type: ADME, organism-based; conditions: in vivo
Brain [22] = assay: Drug uptake albino mouse brain at 5 mg equivalent of oxazepam/kg, iv after 10 mins measured per gm of tissue by thin-layer chromatography; assay type: ADME, organism-based; conditions: in vivo
Brain [23] = assay: Drug uptake albino mouse brain at 5 mg equivalent of oxazepam/kg, iv after 20 mins measured per gm of tissue by thin-layer chromatography; assay type: ADME, organism-based; conditions: in vivo
Brain [24] = assay: Drug uptake albino mouse brain at 5 mg equivalent of oxazepam/kg, iv after 40 mins measured per gm of tissue by thin-layer chromatography; assay type: ADME, organism-based; conditions: in vivo
Brain [25] = assay: Drug uptake albino mouse brain at 5 mg equivalent of oxazepam/kg, iv after 60 mins measured per gm of tissue by thin-layer chromatography; assay type: ADME, organism-based; conditions: in vivo, 1 h
Brain [26] = assay: Drug uptake albino mouse brain at 5 mg equivalent of oxazepam/kg, iv after 120 mins measured per gm of tissue by thin-layer chromatography; assay type: ADME, organism-based; conditions: in vivo, 2 h
Brain [27] = assay: Drug uptake albino mouse brain at 5 mg equivalent of oxazepam/kg, iv after 240 mins measured per gm of tissue by thin-layer chromatography; assay type: ADME, organism-based; conditions: in vivo, 4 h
Liver [28] = assay: Drug metabolism in albino mouse liver assessed as total metabolite concentration at 5 mg equivalent of oxazepam/kg, iv after 1 min by thin layer chromatography; assay type: ADME, organism-based; conditions: in vivo
Outline: (§3)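 Liver was dried and its total radioactivity, the sum of metabolites, was measured on a carbon-tritium analyzer. Values are means of four mice (±SE).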

Liver [29] = assay: Drug metabolism in albino mouse liver assessed as total metabolite concentration at 5 mg equivalent of oxazepam/kg, iv after 3 mins by thin layer chromatography; assay type: ADME, organism-based; conditions: in vivo, 0.05 h; outline: as §3
Liver [30] = assay: Drug metabolism in albino mouse liver assessed as total metabolite concentration at 5 mg equivalent of oxazepam/kg, iv after 5 mins by thin layer chromatography; assay type: ADME, organism-based; conditions: in vivo; outline: as §3
Liver [31] = assay: Drug metabolism in albino mouse liver assessed as total metabolite concentration at 5 mg equivalent of oxazepam/kg, iv after 10 mins by thin layer chromatography; assay type: ADME, organism-based; conditions: in vivo; outline: as §3
Brain [32] = assay: Drug uptake albino mouse brain at 5 mg equivalent of oxazepam/kg, iv after 1 min measured per gm of tissue by thin-layer chromatography; assay type: ADME, organism-based; conditions: in vivo
Brain [33] = assay: Drug uptake albino mouse brain at 10 mg equivalent of oxazepam/kg, iv after 1 min measured per gm of tissue by thin-layer chromatography; assay type: ADME, organism-based; conditions: in vivo
Brain [34] = assay: Drug uptake albino mouse brain at 10 mg equivalent of oxazepam/kg, iv after 3 mins measured per gm of tissue by thin-layer chromatography; assay type: ADME, organism-based; conditions: in vivo, 0.05 h
[35] = Mus musculus, iv, read-out: ED50

For CC(Cc1ccccc1)C(=O)OC1N=C(c2ccccc2)c2cc(Cl)ccc2NC1=O (single isomer, unassigned; (-)), the Km [1] was 8.7 µM, the ED50 (Mus musculus [2]) was 0.81 mg/kg and the ED50 (Mus musculus [3]) was 0.92 mg/kg. For the same compound, the ED50 (Mus musculus [4]) was 2.86 mg/kg, the ED50 (Mus musculus [5]) was 2.2 mg/kg and the “Ratio ED50” value (Mus musculus [6]) was 3.5. For the same compound, the Vmax [7] was 2.6 nmol/min and the “Ratio ED50” value (Mus musculus [8]) was 2.4.
Work on O=C(Cc1ccccc1)OC1N=C(c2ccccc2)c2cc(Cl)ccc2NC1=O (configuration not stated) yielded a Km (esterase) of 22.7 µM and a Vmax [7] of 12.2 nmol/min.
CC(Cc1ccccc1)C(=O)OC1N=C(c2ccccc2)c2cc(Cl)ccc2NC1=O (racemic) gave a Km [1] of 8.3 µM, an ED50 (Mus musculus [2]) of 0.51 mg/kg and an ED50 (Mus musculus [3]; [35]) of 0.66 mg/kg. The ED50 (Mus musculus [4]) was 3.75 mg/kg, the ED50 (Mus musculus [5]) was 4.01 mg/kg and the “Ratio ED50” value (Mus musculus [6]) was 7.4. The Vmax [7] was 2.4 nmol/min and the “Ratio ED50” value (Mus musculus [8]) was 6.1.
CCC(CC)C(=O)OC1N=C(c2ccccc2)c2cc(Cl)ccc2N[14C]1=O (configuration not stated) gave a Drug uptake (Brain [9]) of 0.8 nmol, a Drug uptake (Brain [10]) of 2 nmol and a Drug uptake (Brain [11]) of 4.8 nmol. The Drug uptake (Brain [12]) was 7.8 nmol, the Drug uptake (Brain [13]) was 12.1 nmol and the Drug uptake (Brain [14]) was 18 nmol. It also gave a Drug uptake (Brain [15]) of 23.1 nmol, a Drug uptake (Brain [16]) of 20.9 nmol and a Drug uptake (Brain [17]) of 20 nmol. It also gave a Drug uptake (Brain [18]) of 13.5 nmol and a Rm [19] of 0.46.
With CC(Cc1ccccc1)C(=O)OC1N=C(c2ccccc2)c2cc(Cl)ccc2N[14C]1=O (stereo in doubt; [14C]-11) the Drug uptake (Brain [20]) was 2.1 nmol, the Drug uptake (Brain [21]) was 2.6 nmol and the Drug uptake (Brain [22]) was 5.6 nmol. For the same compound, the Drug uptake (Brain [23]) was 7.7 nmol, the Drug uptake (Brain [24]) was 10.8 nmol and the Drug uptake (Brain [25]) was 12.8 nmol. It also gave a Drug uptake (Brain [26]) of 11.7 nmol and a Drug uptake (Brain [27]) of 7.2 nmol.
In the case of CC(Cc1ccccc1)C(=O)OC1N=C(c2ccccc2)c2cc(Cl)ccc2N[14C]1=O (single isomer, unassigned; (-)), the Drug uptake (Brain [20]) is reported as 0.8 nmol, the Drug uptake (Brain [21]) is reported as 1.6 nmol and the Drug uptake (Brain [22]) is reported as 4.6 nmol. It also gave a Drug uptake (Brain [23]) of 6.7 nmol, a Drug uptake (Brain [24]) of 11.8 nmol and a Drug uptake (Brain [25]) of 14.8 nmol. For the same compound, the Drug uptake (Brain [26]) was 13.7 nmol and the Drug uptake (Brain [27]) was 12.2 nmol.
Compound COC(=O)CCC(=O)OC1N=C(c2ccccc2)c2cc(Cl)ccc2NC1=O (configuration not stated) has a Vmax [7] of 125 nmol/min.
Work on O=C(CCCc1ccccc1)OC1N=C(c2ccccc2)c2cc(Cl)ccc2N[14C]1=O (configuration not stated) yielded a Drug uptake (Brain [20]) of 0.9 nmol, a Drug uptake (Brain [21]) of 0.8 nmol and a Drug uptake (Brain [22]) of 2.9 nmol. The Drug uptake (Brain [23]) was 6.5 nmol, the Drug uptake (Brain [24]) was 9.5 nmol and the Drug uptake (Brain [25]) was 9.6 nmol. It also gave a Drug uptake (Brain [26]) of 15.1 nmol, a Drug uptake (Brain [27]) of 12.2 nmol and a Drug metabolism (Liver [28]) of 80.7 nmol/g. The Drug metabolism (Liver [29]) was 85.9 nmol/g, the Drug metabolism (Liver [30]) was 82.3 nmol/g and the Drug metabolism (Liver [31]) was 40.4 nmol/g. For the same compound, the Rm [19] was 0.65 and the Drug uptake (Brain [32]) was 0.4 nmol.
For CC(=O)OC1N=C(c2ccccc2)c2cc(Cl)ccc2N[14C]1=O (configuration not stated), the Drug uptake (Brain [33]) was 29.9 nmol, the Drug uptake (Brain [34]) was 39.4 nmol and the Drug uptake (Brain [10]) was 47.5 nmol. For the same compound, the Drug uptake (Brain [11]) was 59.5 nmol, the Drug uptake (Brain [12]) was 49.2 nmol and the Drug uptake (Brain [13]) was 40.3 nmol. The Drug uptake (Brain [15]) was 46.6 nmol, the Drug uptake (Brain [17]) was 33 nmol and the Drug uptake (Brain [18]) was 11 nmol. It also gave a Rm [19] of -0.15.
Compound CC(=O)OC1N=C(c2ccccc2)c2cc(Cl)ccc2NC1=O (configuration not stated) has an ED50 (Mus musculus [2]; [35]) of 0.38 mg/kg, an ED50 (Mus musculus [3]; [35]) of 0.33 mg/kg and an ED50 (Mus musculus [4]) of 0.97 mg/kg. For the same compound, the ED50 (Mus musculus [5]) was 1.2 mg/kg, the “Ratio ED50” value (Mus musculus [6]) was 2.6 and the Vmax [7] was 323 nmol/min. For the same compound, the “Ratio ED50” value (Mus musculus [8]) was 3.6.
